{"source": "paper PMC4427841", "about": "(British journal of haematology, 2010)", "key": {"CT-L proteasome activity": {"tested_on": "CT-L proteasome activity", "settings": "MTD doses (0.7 mg/m^2), other clinical trials; cited from earlier work"}, "[1]": {"tested_on": "CHOP/GADD153, phospho-eIF2α, Bip, Hsp70 in xenografted MM.1S tumors", "test": "Immunoblot of ER stress proteins in tumor lysates", "type": "in vivo, CB-17 SCID mice", "settings": "tumors harvested 3h after last dose (Day 21)"}, "[2]": {"target": "20S proteasome chymotrypsin-like (CT-L, β5) activity (Homo sapiens, UniProt P28074)", "type": "in vivo, CB-17 SCID mice bearing human MM.1S tumors", "settings": "MM1.S, iv, read-out: CT-L proteasome activity inhibition in tumors, tumor, 24h after a single treatment, 0.15 mg/kg i.v."}, "proteasome [3]": {"tested_on": "proteasome", "settings": "rats, single dose 0.15 mg/kg; ref Chauhan, et al 2005; cited from earlier work"}, "[4]": {"tested_on": "20S proteasome CT-L, C-L, and T-L activities", "test": "Ex vivo 20S proteasome activities", "type": "in vivo, CB-17 SCID mice bearing human MM.1S tumors", "settings": "for inhibition of all three proteasome activities in tumor: approximately", "method_in_brief": "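Male CB-17 SCID mice (4-6 wk) carrying s.c. flank MM.1S xenografts (5.0 × 10^6 cells) were dosed i.v. at ∼200-300 mm3 with 0.15 mg/kg once (D1) or three times (D1, D4, D8), or with vehicle (2% DMSO in 5% Solutol). Euthanasia at 10 min, 1, 4, 24h. Homogenates used 20 μg protein in HEPES/EDTA pH 8.0 buffer with 60 μM fluorogenic substrate (Bz-VGR-AMC for T-L) and 0.05% SDS for CT-L/C-L. Reported as % inhibition vs vehicle; mean ± SD, n = 3.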"}, "[5]": {"tested_on": "Factor VIII-positive cells in xenografted MM.1S tumors", "test": "IHC Factor VIII staining", "type": "in vivo, CB-17 SCID mice", "settings": "vs vehicle alone, tumors harvested Day 21", "method_in_brief": "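Xenograft-bearing mice received vehicle or 0.15 mg/kg i.v. twice weekly for three weeks. MM.1S tumors were harvested 3h after the last dose (Day 21), and paraffin-embedded sections were immunostained for Factor VIII as an angiogenesis marker. The images shown are representative of two mice per treatment.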"}, "[6]": {"test": "Tolerability in efficacy study", "type": "in vivo, CB-17 SCID mice", "settings": "0.15 mg/kg i.v. twice a week for three weeks"}, "MM.1S tumors": {"tested_on": "MM.1S tumors", "test": "Human plasmacytoma xenograft efficacy study", "type": "in vivo, CB-17 SCID mice", "settings": "0.15 mg/kg i.v. twice a week for three weeks", "method_in_brief": "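Male CB-17 SCID mice (4-6 wk) were given 5.0 × 106 MM.1S cells s.c. in the flank in serum-free RPMI. They then received 0.15 mg/kg i.v. or vehicle (2% DMSO/98% of 5% Solutol) twice weekly for three weeks (D1, D4, D8, D11, D15, D18); n=5 per group. Tumors were measured with calipers every third day, and volume was calculated as V = 0.5 a × b2. Mean ± SD; Student's t test, P < 0.05.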"}, "[7]": {"tested_on": "caspase-3 activation / PARP cleavage in xenografted MM.1S tumors", "test": "In situ detection of apoptosis and immunoblot", "type": "in vivo, CB-17 SCID mice", "method_in_brief": "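Xenograft-bearing mice were treated i.v. with 0.15 mg/kg or vehicle twice weekly for three weeks. Tumors were harvested on Day 21, either 3h after the last dose (immunoblot) or at endpoint (IHC). For in situ staining, apoptotic cells were identified by cleaved caspase-3. Tumor lysates (three mice per group) were immunoblotted for PARP, cleaved caspase-3 and GAPDH, using HRP-conjugated secondary antibodies and ECL detection.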"}, "proteasome [8]": {"tested_on": "proteasome", "settings": "ref Chauhan, et al 2005; cited from earlier work"}, "[9]": {"settings": "tumors, single dose 0.15 mg/kg i.v."}}, "note": "Values joined by “and” are separate entries in the source; they are usually repeats but may differ in a detail not shown here. Identical values can stand only once. “Also recorded” adds a separate entry of the source."}
{"smiles": "C[C@@]12OC(=O)[C@]1([C@@H](O)[C@@H]1C=CCCC1)NC(=O)[C@@H]2CCCl", "note": "[NPI-0052, marizomib]", "values": [{"measurement": "inhibition of CT-L proteasome activity at MTD doses", "setting": "CT-L proteasome activity", "value": "Complete inhibition"}, {"measurement": "neuropathy or myelosuppression at MTD doses", "setting": "CT-L proteasome activity", "value": "without evidence of neuropathy or myelosuppression"}, {"measurement": "endoplasmic stress-response proteins in tumor lysates", "setting": "[1]", "value": "upregulation of CHOP/GADD153, phospho-eIF2α, Bip, and Hsp70"}, {"measurement": "inhibition at 0.15 mg/kg", "setting": "[2]", "value": 60, "unit": "%"}, {"measurement": "time for recovery of proteasome inhibition in PWB", "setting": "proteasome [3]", "value": "≤ 7", "unit": "days"}, {"measurement": "time to onset of inhibition of all three proteasome activities", "setting": "[4]; PWB, liver, spleen, lung, kidney, single dose 0.15 mg/kg i.v.", "value": "≤ 10", "unit": "min"}, {"measurement": "time for proteasome activities to return to baseline", "setting": "[4]; all tissues examined except PWB and tumors, single dose", "value": "≤ 24", "unit": "h"}, {"measurement": "inhibition of proteasome activity in brain", "setting": "[4]; brain tissue, any time point after single or three doses, 0.15 mg/kg i.v., 0.15 mg/kg", "value": "does not inhibit; also recorded: no significant inhibition"}, {"measurement": "time for recovery of all three proteasome activities", "setting": "[4]; liver, kidney, lung, spleen, after three doses", "value": "≤ 24", "unit": "h"}, {"measurement": "inhibition of all three proteasome activities in most tissues", "setting": "[4]; most tissues, without significant toxicity", "value": "greater than 70%"}, {"measurement": "duration of proteasome inhibition", "setting": "[4]; other organs (lung, liver, spleen, kidney)", "value": "< 24", "unit": "h"}, {"measurement": "inhibition of all three proteasome activities in tumor", "setting": "[4]; 24h post single dose", "value": "25-60%"}, {"measurement": "inhibition of all three proteasome activities in tumor", "setting": "[4]; 24h post third dose", "value": "70-80%"}, {"measurement": "duration of proteasome inhibition", "setting": "[4]; tumors and PWB", "value": "> 24", "unit": "h"}, {"measurement": "inhibition of all three proteasome activities", "setting": "[4]; tumors, PWB and other tissues except brain, within 10 mins following the third dose, 0.15 mg/kg i.v.", "value": "65-90%"}, {"measurement": "time of maximal inhibition of proteasome activities in tumors", "setting": "[4]; [9]", "value": 24, "unit": "h"}, {"measurement": "time to onset of inhibition of proteasome activities in tumors", "setting": "[4]; [9]", "value": "≤ 1", "unit": "h"}, {"measurement": "Factor VIII-positive cells in tumor sections", "setting": "[5]", "value": "dramatically decreased"}, {"measurement": "toxicity (body weight, overall appearance)", "setting": "[6]", "value": "not associated with any toxicity"}, {"measurement": "day on which anti-MM activity (delay in tumor growth) was first evident", "setting": "MM.1S tumors", "value": "7 days and 5 to 7 days"}, {"measurement": "tumor growth relative to vehicle-treated control", "setting": "MM.1S tumors", "value": "significantly decreased tumor growth"}, {"measurement": "PARP cleavage in tumor lysates", "setting": "[7]; tumors harvested 3h after last treatment (Day 21)", "value": "robust cleavage"}, {"measurement": "caspase-3 positive cells in tumor sections", "setting": "[7]; tumors harvested day 21, vs untreated control mice", "value": "increased numbers of caspase-3 positive cells"}]}
{"smiles": "CC(C)C[C@H](NC(=O)[C@H](Cc1ccccc1)NC(=O)c1cnccn1)B(O)O", "note": "[bortezomib]", "values": [{"measurement": "time for recovery of proteasome activity in blood", "setting": "proteasome [8]", "value": "≥ 48", "unit": "h"}]}
